Our source for the IC50 values is ChEMBL document CHEMBL1149866, “Cytotoxic diterpenoids from Euphorbia helioscopia” (J Nat Prod, 2008).

Bounds are passed on as bounds.

The test system of one experiment is HeLa. Nature of the experiment: Cytotoxicity against human HeLa cells by MTT method. The format is functional, cell-based. Put shortly:
(§1)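 HeLa (human cervical carcinoma) and MDA-MB-231 (breast tumor) cells; MTT viability read-out run per a previously published protocol; IC50 determined; adriamycin as positive control.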
A general note: Tetrazolium dyes change colour on reduction, which living cells bring about.

The next experiment has as its system MDA-MB-231. Description: Cytotoxicity against human MDA-MB-231 cells by MTT method. The format is functional, cell-based. Put shortly: as §1

One may read the IC50 as the point on the concentration scale where inhibition reaches its midpoint. Read a low IC50 as greater potency in that assay. With `CC(=O)O[C@@H]1C[C@@H](OC(C)=O)C(C)(C)[C@H](O)[C@H]2O[C@@]3(C[C@H](C)[C@H](OC(=O)c4ccccc4)[C@@H]3/C=C/1C)[C@@H](OC(C)=O)[C@H]2C`, the IC50 with HeLa and in the experiment on MDA-MB-231 was above 10 µM in each case.

On to `CC(=O)O[C@@H]1[C@H](C)/C=C/C(C)(C)C(=O)C[C@@H](OC(=O)c2ccccc2)/C(CO)=C/[C@H]2[C@@H](OC(=O)c3ccccc3)[C@H](C)C[C@]12OC(C)=O`, for which the half-inhibitory concentration (IC50) with HeLa and in the experiment on MDA-MB-231 was above 10 µM each time.

Consider `CC(=O)O[C@H]1[C@@H](C)/C=C/C(C)(C)[C@H](O)C[C@@H](O)/C(C)=C/[C@H]2[C@@H](OC(=O)c3ccccc3)[C@@H](C)C[C@@]21O`, for which the IC50 in the experiment with HeLa and with MDA-MB-231 was above 10 µM in each case.

`CC(=O)O[C@@H]1[C@H]2O[C@@]3(C[C@H](C)[C@H](OC(=O)c4ccccc4)[C@@H]3/C=C(\C)[C@H](OC(C)=O)C[C@@H](OC(C)=O)C1(C)C)[C@@H](OC(C)=O)[C@H]2C`: the 50% inhibitory concentration (IC50) in the experiment on HeLa and in the experiment on MDA-MB-231 was above 10 µM each time.

In the case of `CC(=O)O[C@@H]1C[C@@H](OC(C)=O)C(C)(C)/C=C/[C@H](C)[C@H](OC(C)=O)[C@@]2(O)C[C@H](C)[C@H](OC(=O)c3ccccc3)[C@@H]2/C=C/1CO`, the half-inhibitory concentration (IC50) in the experiment with HeLa and in the experiment with MDA-MB-231 was above 10 µM each time.

In the case of `CC(=O)O[C@@H]1C[C@@H](O)C(C)(C)/C=C/[C@H](C)[C@H](OC(C)=O)[C@@]2(O)C[C@H](C)[C@H](OC(=O)c3ccccc3)[C@@H]2/C=C/1C` [EUPHORNIN B], the IC50 in the experiment on HeLa and in the experiment with MDA-MB-231 was above 10 µM in each case.

For `CC(=O)O[C@@H]1C[C@@H](OC(C)=O)C(C)(C)/C=C/[C@H](C)[C@H](OC(C)=O)[C@@]2(O)C[C@H](C)[C@H](OC(=O)c3ccccc3)[C@@H]2/C=C/1C` [EUPHORNIN], the values for the IC50 in the experiment on HeLa and in the experiment with MDA-MB-231 were 3.1 µM and 13.4 µM, respectively.

On to `CC(=O)O[C@@H]1[C@H](C)/C=C/C(C)(C)C(=O)C[C@@H](OC(=O)c2ccccc2)/C(C)=C/[C@H]2[C@@H](OC(=O)c3ccccc3)[C@H](C)C[C@]12OC(C)=O` [EUPHOSCOPIN C], for which the concentration for half-maximal inhibition (IC50) in the experiment with HeLa and in the experiment with MDA-MB-231 was above 10 µM in each case.

Consider `CC1=C2C=C3CC[C@@H]4C(C)(C)[C@H](O)CC[C@@]4(C)[C@@H]3C[C@H]2OC1=O` [HELIOSCOPINOLIDE A], for which the half-inhibitory concentration (IC50) was 0.11 µM in the experiment on HeLa and 2.1 µM in the experiment on MDA-MB-231.
